{"data": "Published values collected from several papers", "FLT3 N841I": "Receptor-type tyrosine-protein kinase FLT3 (FLT3, Homo sapiens, UniProt P36888, N841I)", "FLT3 autoinhibited": "Receptor-type tyrosine-protein kinase FLT3, autoinhibited (FLT3, Homo sapiens, UniProt P36888)", "FLT3 R834Q": "Receptor-type tyrosine-protein kinase FLT3 (FLT3, Homo sapiens, UniProt P36888, R834Q)", "FLT3 ITD": "Receptor-type tyrosine-protein kinase FLT3 (FLT3, Homo sapiens, UniProt P36888, ITD)", "FLT3 D835V/ITD": "Receptor-type tyrosine-protein kinase FLT3 (FLT3, Homo sapiens, UniProt P36888, D835V/ITD)", "FLT3": "Receptor-type tyrosine-protein kinase FLT3 (FLT3, Homo sapiens, UniProt P36888)"}
{"SMILES": "O=C(Nc1c[nH]nc1C(=O)NC1CCNCC1)c1cc(F)cc(F)c1", "target": "FLT3 N841I", "read-out": "binding", "method": "competition with immobilised ligand", "concentration": "1 µM", "remaining binding [%]": 100}
{"SMILES": "COc1cnc(Nc2cccc(S(N)(=O)=O)c2)nc1N1CCN(c2ccccc2)CC1", "target": "FLT3 autoinhibited", "read-out": "binding", "method": "competition with immobilised ligand", "concentration": "1 µM", "remaining binding [%]": 91}
{"SMILES": "Cc1cc(C)c(-n2ccn3nc(-c4cccnc4)cc23)cc1NC(=O)c1cc(C#N)cc(S(F)(F)(F)(F)F)c1", "target": "FLT3 R834Q", "read-out": "cell-free assay", "method": "competition with immobilised ligand", "concentration": "0.1 µM", "remaining binding [%]": 62.3}
{"SMILES": "Cc1cnc(Nc2ccc(C(=O)N3CCC(N4CCCC4)CC3)cc2)nc1-c1cc2ccccc2s1", "target": "FLT3 ITD", "read-out": "binding", "method": "competition with immobilised ligand", "concentration": "1 µM", "remaining binding [%]": 6.6}
{"SMILES": "CN(CCCC(F)(F)F)c1nccc(-c2cnn3ncccc23)n1", "target": "FLT3 autoinhibited", "read-out": "binding", "concentration": "1 µM", "remaining binding [%]": 100}
{"SMILES": "c1ccc(N2CCN(Cc3nc4ccccc4[nH]3)CC2)nc1", "target": "FLT3 ITD", "read-out": "binding", "method": "competition with immobilised ligand", "concentration": "1 µM", "remaining binding [%]": 100}
{"SMILES": "O=C(NCCCN1CCOCC1)c1ccc(Nc2nccc(-c3cc4ccccc4s3)n2)cc1", "target": "FLT3 autoinhibited", "read-out": "binding", "method": "competition with immobilised ligand", "concentration": "1 µM", "remaining binding [%]": 67}
{"SMILES": "CCc1ccccc1C(=O)Nc1n[nH]c2c(C)c(F)c(C3C(C#N)=C(C)N(C)C(C)=C3C#N)cc12", "target": "FLT3 autoinhibited", "read-out": "cell-free assay", "method": "competition with immobilised ligand", "concentration": "1 µM", "remaining binding [%]": 88}
{"SMILES": "CCN1CCN(Cc2ccc(C(=O)Nc3ccc(C)c(Oc4ccc5c(c4)CC(=O)N5)c3)cc2C(F)(F)F)CC1", "target": "Receptor-type tyrosine-protein kinase FLT3 (FLT3, Homo sapiens, UniProt P36888, D835Y)", "read-out": "binding", "method": "competition with immobilised ligand", "concentration": "1 µM", "remaining binding [%]": 100}
{"SMILES": "O=C(c1ccc(Nc2nccc(-c3cc4ccccc4s3)n2)cc1)N1CCC(N2CCCC2)CC1", "target": "Receptor-type tyrosine-protein kinase FLT3 (FLT3, Homo sapiens, UniProt P36888, F691L/ITD)", "read-out": "binding", "method": "competition with immobilised ligand", "concentration": "1 µM", "remaining binding [%]": 19}
{"SMILES": "CCS(=O)(=O)c1cc2cc(C[C@@](O)(CC(C)(C)c3ccc(F)cc3C(N)=O)C(F)(F)F)[nH]c2cn1", "target": "FLT3 D835V/ITD", "read-out": "cell-free assay", "method": "competition with immobilised ligand", "concentration": "1 µM", "remaining binding [%]": 73}
{"SMILES": "N[C@@H]1CCN(c2nccc(-c3cnn4ncccc34)n2)C1", "target": "FLT3", "read-out": "binding", "concentration": "1 µM", "remaining binding [%]": 100}
{"SMILES": "C[C@@H](c1ccc(-n2cnc3c(N)ncnc32)cc1)N1CCc2nn(C)c(Cc3ccccc3)c2C1=O", "target": "FLT3", "read-out": "binding", "method": "competition with immobilised ligand", "concentration": "0.1 µM", "remaining binding [%]": 100}
{"SMILES": "C[C@H]1CCN(c2nccc(-c3cnn4ncccc34)n2)C1", "target": "FLT3 autoinhibited", "read-out": "binding", "concentration": "1 µM", "remaining binding [%]": 72}
{"SMILES": "O=C(NCCCN1CCOCC1)c1ccc(Nc2ncc(Cl)c(-c3ccc(Cl)s3)n2)cc1", "target": "FLT3 D835V/ITD", "read-out": "binding", "method": "competition with immobilised ligand", "concentration": "1 µM", "remaining binding [%]": 1.8}
{"SMILES": "CN(C)c1nccc(-c2cnc3ncccn23)n1", "target": "FLT3 R834Q", "read-out": "binding", "concentration": "1 µM", "remaining binding [%]": 61}
{"SMILES": "O=C(c1ccc(Nc2ncc(Cl)c(-c3cc4ccccc4s3)n2)cc1)N1CCC(N2CCCC2)CC1", "target": "Receptor-type tyrosine-protein kinase FLT3 (FLT3, Homo sapiens, UniProt P36888, K663Q)", "read-out": "binding", "method": "competition with immobilised ligand", "concentration": "1 µM", "remaining binding [%]": 3.4}
{"SMILES": "O=C1CCc2cc(Nc3cc(OC4CCOCC4)c([N+](=O)[O-])cc3Cl)ccc2N1", "target": "FLT3 D835V/ITD", "read-out": "cell-free assay", "method": "competition with immobilised ligand", "concentration": "1 µM", "remaining binding [%]": 78}
{"SMILES": "CC1CCCN1c1nccc(-c2cnn3ncccc23)n1 (centres unmarked)", "target": "FLT3 autoinhibited", "read-out": "binding", "concentration": "1 µM", "remaining binding [%]": 100}
{"SMILES": "NS(=O)(=O)c1cc(NC(=O)Cc2ccccc2)ccc1Oc1cccc(Cl)c1", "target": "Receptor-type tyrosine-protein kinase FLT3 (FLT3, Homo sapiens, UniProt P36888, D835V)", "read-out": "cell-free assay", "method": "competition with immobilised ligand", "concentration": "1 µM", "remaining binding [%]": 86}
{"SMILES": "c1cnn2ncc(-c3ccnc(N4CCC45COC5)n3)c2c1", "target": "FLT3 N841I", "read-out": "binding", "concentration": "1 µM", "remaining binding [%]": 72}
{"SMILES": "Cn1nc(C(F)(F)F)cc1-c1cnc(N2CCc3cc(S(=O)(=O)Nc4c(F)cc(Cl)cc4F)cc(N4CCCC4=O)c32)nc1", "target": "FLT3 N841I", "read-out": "cell-free assay", "method": "competition with immobilised ligand", "concentration": "1 µM", "remaining binding [%]": 94}
{"SMILES": "F[C@@H]1CCN(c2nccc(-c3cnn4ncccc34)n2)C1", "target": "FLT3", "read-out": "binding", "concentration": "1 µM", "remaining binding [%]": 81}
